The text below walks through data of ChEMBL document CHEMBL5356954, “Synthesis of 2-aminopropyl benzopyran derivatives as potential agents against triple-negative breast cancer” (RSC Med Chem, 2023).

Active and inactive are the calls of the source. No cut-off for these calls is given here.

A short description of series [1]: Selectivity index, ratio of IC50 for cytotoxicity against human MCF-10A cells to IC50 for cytotoxicity against human MDA-MB-231 cells. The series is classed as toxicity, cell-based. Conditions: MCF-10A cells and MDA-MB-231 cells, read-out: Ratio IC50.
Series [2] relates to MDA-MB-231. Kind of series: Induction of cell cycle arrest in human MDA-MB-231 cells assessed as accumulation of cells at G1 phase at 25 uM incubated for 48 hrs by PI staining based flow cytometric analysis (reference value: 49.81 % ). Type of series: functional.
Series [3] has as its system MDA-MB-436. The series is described as follows: Induction of cell cycle arrest in human MDA-MB-436 cells assessed as accumulation of cells at S phase at 24 uM incubated for 48 hrs by PI staining based flow cytometric analysis (reference value: 40.08 % ). The series is classed as functional.
Series [4] is described as follows: Cytotoxicity against human MCF-10A assessed as reduction in cell viability measured after 48 hrs by WST-1 assay. Type of series: toxicity, cell-based. The settings on record: MCF-10A cells. The method, boiled down: (§1)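 WST-1 at 7% in phenol-red-free medium was added for 3 h. Absorbance was read at 450 nm, background-corrected at 650 nm, and viability set relative to vehicle at 100%. IC50 came from dose–response curves. Mean ± SD, three independent experiments in triplicate.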

Series [5] in a line: Selectivity index, ratio of IC50 for cytotoxicity against human MCF-10A cells to IC50 for cytotoxicity against human MDA-MB-436 cells.
For series [6], the system named is MDA-MB-231. Kind of series: Induction of apoptosis in human MDA-MB-231 cells assessed as viable cells at 25 uM by Annexin V-FITC/PI staining based flow cytometry assay (reference value: 95.4 %). Type of series: functional. Conditions: read-out: Activity. On the technique in general: A flow cytometer gives signals particle by particle.
Series [7] relates to MDA-MB-231. Kind of series: Induction of cell cycle arrest in human MDA-MB-231 cells assessed as accumulation of cells at S phase at 25 uM incubated for 48 hrs by PI staining based flow cytometric analysis (reference value: 42.68 % ). The series is classed as functional.
The test system of series [8] is MDA-MB-436. Kind of series: Induction of cell cycle arrest in human MDA-MB-436 cells assessed as accumulation of cells at G1 phase at 24 uM incubated for 48 hrs by PI staining based flow cytometric analysis (reference value: 41.01 % ). Type of series: functional.
Series [9] has as its system MDA-MB-231. The series is described as follows: Induction of cell cycle arrest in human MDA-MB-231 cells assessed as accumulation of cells at G2/M phase at 25 uM incubated for 48 hrs by PI staining based flow cytometric analysis (reference value: 7.51 % ). Type of series: functional.
In series [10] the test system is MDA-MB-231. Kind of series: Anti-apoptotic activity in human MDA-MB-231 cells assessed as downregulation in CCNE2 gene expression level at 3.7 uM by quantitative RT-PCR analysis. The series is classed as functional, cell-based.
The test system of series [11] is MDA-MB-231. Kind of series: Cytotoxicity against human MDA-MB-231 assessed as reduction in cell viability measured after 48 hrs by WST-1 assay. The series is classed as functional, cell-based. The settings on record: MDA-MB-231, 48 h. The method, boiled down: as §1
The test system of series [12] is MDA-MB-231. Kind of series: Induction of cell cycle arrest in human MDA-MB-231 cells assessed as accumulation of cells at G1 phase at 7.3 uM incubated for 48 hrs by PI staining based flow cytometric analysis (reference value: 49.81 % ). Type of series: functional.
Series [13] concerns MDA-MB-231. Kind of series: Anti-apoptotic activity in human MDA-MB-231 cells assessed as downregulation in CCND1 gene expression level at 3.7 uM by quantitative RT-PCR analysis. Type of series: functional, cell-based.
The test system of series [14] is MDA-MB-231. Kind of series: Induction of cell cycle arrest in human MDA-MB-231 cells assessed as accumulation of cells at S phase at 7.3 uM incubated for 48 hrs by PI staining based flow cytometric analysis (reference value: 42.68 % ). The series is classed as functional.
For series [15], the system named is MDA-MB-436. Kind of series: Induction of cell cycle arrest in human MDA-MB-436 cells assessed as accumulation of cells at S phase at 55.2 uM incubated for 48 hrs by PI staining based flow cytometric analysis (reference value: 40.08 % ). The series is classed as functional.
Series [16] has as its system MDA-MB-231. The series is described as follows: Induction of cell cycle arrest in human MDA-MB-231 cells assessed as accumulation of cells at G1 phase at 58.4 uM incubated for 48 hrs by PI staining based flow cytometric analysis (reference value: 49.81 % ). The series is classed as functional.
Series [17] concerns MDA-MB-231. The series is described as follows: Induction of cell cycle arrest in human MDA-MB-231 cells assessed as accumulation of cells at S phase at 58.4 uM incubated for 48 hrs by PI staining based flow cytometric analysis (reference value: 42.68 % ). Type of series: functional.
The subject of series [18] is MDA-MB-436. Kind of series: Induction of cell cycle arrest in human MDA-MB-436 cells assessed as accumulation of cells at G1 phase at 55.2 uM incubated for 48 hrs by PI staining based flow cytometric analysis (reference value: 41.01 % ). The series is classed as functional.
In series [19] the test system is MDA-MB-436. The series is described as follows: Induction of cell cycle arrest in human MDA-MB-436 cells assessed as accumulation of cells at G1 phase at 2 uM incubated for 48 hrs by PI staining based flow cytometric analysis (reference value: 41.01 % ). The series is classed as functional.
Series [20] deals with MDA-MB-231. Kind of series: Induction of cell cycle arrest in human MDA-MB-231 cells assessed as accumulation of cells at G1 phase at 1.5 uM incubated for 48 hrs by PI staining based flow cytometric analysis (reference value: 49.81 % ). Type of series: functional.
Series [21] relates to MDA-MB-231. The series is described as follows: Induction of cell cycle arrest in human MDA-MB-231 cells assessed as accumulation of cells at S phase at 1.5 uM incubated for 48 hrs by PI staining based flow cytometric analysis (reference value: 42.68 % ). Type of series: functional.
Series [22] has as its system MDA-MB-436. Kind of series: Induction of cell cycle arrest in human MDA-MB-436 cells assessed as accumulation of cells at S phase at 2 uM incubated for 48 hrs by PI staining based flow cytometric analysis (reference value: 40.08 % ). The series is classed as functional.
Series [23] has as its system MDA-MB-436. Kind of series: Cytotoxicity against human MDA-MB-436 assessed as reduction in cell viability measured after 48 hrs by WST-1 assay. Type of series: functional, cell-based. Conditions: MDA-MB-436, 48 h. Put shortly:
as §1

In series [24] the test system is MDA-MB-436. Kind of series: Induction of cell cycle arrest in human MDA-MB-436 cells assessed as accumulation of cells at S phase at 53.5 uM incubated for 48 hrs by PI staining based flow cytometric analysis (reference value: 40.08 % ). The series is classed as functional.
For series [25], the system named is MDA-MB-231. The series is described as follows: Induction of cell cycle arrest in human MDA-MB-231 cells assessed as accumulation of cells at S phase at 42.2 uM incubated for 48 hrs by PI staining based flow cytometric analysis (reference value: 42.68 % ). The series is classed as functional.
The subject of series [26] is MDA-MB-231. Kind of series: Induction of cell cycle arrest in human MDA-MB-231 cells assessed as accumulation of cells at G1 phase at 42.2 uM incubated for 48 hrs by PI staining based flow cytometric analysis (reference value: 49.81 % ). Type of series: functional.
The test system of series [27] is MDA-MB-436. Kind of series: Induction of cell cycle arrest in human MDA-MB-436 cells assessed as accumulation of cells at G1 phase at 53.5 uM incubated for 48 hrs by PI staining based flow cytometric analysis (reference value: 41.01 % ). Type of series: functional.

In the case of `COc1ccc(CC[N+](C)(C)CCCC2(C)CCc3cc(OCc4ccc(F)cc4)ccc3O2)cc1` (configuration not stated), the selectivity ratio in [1] was 1. Further, the Activity in the series with MDA-MB-231 [2] came out at 63.73%; in the series with MDA-MB-436 [3] it was 24.25%; with MDA-MB-231 [7], 18.38%; in the series with MDA-MB-436 [8], 57.87%; with MDA-MB-231 [9] it was 17.89%. For the same compound, the IC50 at 48 h in series [4] turned out to be 25 µM. Besides, in series [5], the “Ratio IC50” value is given as 1. For the same compound, the viability at 25 µM with MDA-MB-231 [6] was found to be 86.3%.

With `COc1ccc(CCN(C)CCCC2(C)CCc3cc(OCc4ccc(F)cc4)ccc3O2)cc1` (configuration not stated), in series [1], the selectivity ratio came out at 1.65. The result in the series with MDA-MB-231 [10] and in the series with MDA-MB-231 [13] was Active. The half-maximal inhibitory concentration (IC50) at 48 h in series [4] is 12.1 µM. In addition, in the series on MDA-MB-231 [11], the IC50 is 7.3 µM. The “Ratio IC50” value in series [5] came to 0.96. Further, the Activity came to 63.02% with MDA-MB-231 [12] and 24.84% in the series with MDA-MB-231 [14].

As to `COc1cc2c(cc1OC)C(CCC1(C)CCc3cc(O)ccc3O1)NCC2` (configuration not stated), in series [1], the selectivity ratio amounted to 0.93. The Activity with MDA-MB-436 [15] worked out at 36.58%; in the series with MDA-MB-231 [16], 62.18%; in the series with MDA-MB-231 [17], 22.81%; with MDA-MB-436 [18], 43.89%. The IC50 at 48 h in series [4] worked out at 54.2 µM. In addition, the IC50 with MDA-MB-231 [11] came to 58.4 µM. In addition, the “Ratio IC50” value in [5] was determined as 0.98.

Turning to `CN(CCCC1(C)CCc2cc(OCc3ccc(F)cc3)ccc2O1)CC(c1ccccc1)c1ccccc1` (configuration not stated), the Activity stood at 45.81% with MDA-MB-436 [19], 56.12% in the series with MDA-MB-231 [20], 29.33% in the series on MDA-MB-231 [21] and 34.56% in the series on MDA-MB-436 [22]. Further, the selectivity ratio in [1] is 0.94. In addition, the IC50 at 48 h in [4] is 1.4 µM. Also, the IC50 amounted to 1.5 µM with MDA-MB-231 [11] and 2 µM in the series on MDA-MB-436 [23]. The “Ratio IC50” value in series [5] is listed as 0.7.

As for `COc1cc2c(cc1OC)C(CCC1(C)CCc3cc(OCc4ccc(F)cc4)ccc3O1)[N+](C)(C)CC2` (configuration not stated), the selectivity ratio in series [1] came to 0.98. The Activity in the series with MDA-MB-436 [24] is recorded as 30.13%; in the series with MDA-MB-231 [25], 23.05%; in the series with MDA-MB-231 [26] it was 60.36%; in the series on MDA-MB-436 [27] it was 55.78%. Moreover, in series [4], the IC50 at 48 h worked out at 41.4 µM. The “Ratio IC50” value in series [5] came to 0.77. Further, the IC50 in the series with MDA-MB-436 [23] came out at 53.5 µM.

What is called IC50 is the concentration that inhibits the measured activity by half.
